Assay results taken from ChEMBL document CHEMBL1781961, “Synthesis and in vitro antibacterial activity of 7-(3-alkoxyimino-4-amino-4-methylpiperidin-1-yl) fluoroquinolone derivatives” (Eur J Med Chem, 2011).
Converted amounts (≈) assume the structure as drawn.

Experiments:
Enterococcus faecium [1] = experiment: Antibacterial activity against 10^4 CFU Enterococcus faecium 06-7 after 18 hrs by CLSI agar dilution method; assay type: functional; conditions: 06-7, 18 h
Escherichia coli [2] = experiment: Antibacterial activity against 10^4 CFU Escherichia coli 08-21 after 18 hrs by CLSI agar dilution method; assay type: functional; conditions: 08-21, 18 h
Enterococcus faecalis [3] = experiment: Antibacterial activity against 10^4 CFU Enterococcus faecalis 08-10 after 18 hrs by CLSI agar dilution method; assay type: functional; conditions: 08-10, 18 h
Streptococcus pneumoniae [4] = experiment: Antibacterial activity against 10^4 CFU Streptococcus pneumoniae 08-4 after 18 hrs by CLSI agar dilution method; assay type: functional; conditions: 08-4, 18 h
Enterococcus faecalis [5] = experiment: Antibacterial activity against 10^4 CFU Enterococcus faecalis 08-12 after 18 hrs by CLSI agar dilution method; assay type: functional; conditions: 08-12, 18 h
Escherichia coli [6] = experiment: Antibacterial activity against 10^4 CFU Escherichia coli ATCC 25922 after 18 hrs by CLSI agar dilution method; assay type: functional; conditions: ATCC 25922, 18 h
Staphylococcus aureus [7] = experiment: Antibacterial activity against 10^4 CFU methicillin-sensitive Staphylococcus aureus 08-1 after 18 hrs by CLSI agar dilution method; assay type: functional; conditions: 08-1, 18 h
Staphylococcus aureus [8] = experiment: Antibacterial activity against 10^4 CFU methicillin-resistant Staphylococcus aureus 08-1 after 18 hrs by CLSI agar dilution method; assay type: functional; conditions: 08-1, 18 h
[9] = tested on: Staphylococcus epidermidis; experiment: Antibacterial activity against 10^4 CFU methicillin-resistant Staphylococcus epidermidis 09-2 after 18 hrs by CLSI agar dilution method; assay type: functional; conditions: 09-2, 18 h
Klebsiella pneumoniae [10] = experiment: Antibacterial activity against 10^4 CFU Klebsiella pneumoniae 09-22 after 18 hrs by CLSI agar dilution method; assay type: functional; conditions: 09-22, 18 h
[11] = Cytotoxicity against MDCK cells after 48 hrs by CPE assay; assay type: cell-based, Canis lupus familiaris; conditions: dog
Procedure, shortened: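 MDCK cells kept in Minimum Essential Medium with Earle's salt plus 10% fetal bovine serum at 37 °C, 5% CO₂. […] Medium then replaced by assay medium with or without compound. After 48 h exposure, viability read by CPE assay. CC₅₀ calculated by Reed–Muench analysis.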

Staphylococcus aureus [12] = experiment: Antibacterial activity against 10^4 CFU Staphylococcus aureus ATCC 25923 after 18 hrs by CLSI agar dilution method; assay type: functional; conditions: ATCC 25923, 18 h
Enterococcus faecium [13] = experiment: Antibacterial activity against 10^4 CFU Enterococcus faecium 08-2 after 18 hrs by CLSI agar dilution method; assay type: functional; conditions: 08-2, 18 h
[14] = tested on: Staphylococcus epidermidis; experiment: Antibacterial activity against 10^4 CFU methicillin-sensitive Staphylococcus epidermidis 09-6 after 18 hrs by CLSI agar dilution method; assay type: functional; conditions: 09-6, 18 h
Klebsiella pneumoniae [15] = experiment: Antibacterial activity against 10^4 CFU Klebsiella pneumoniae 09-23 after 18 hrs by CLSI agar dilution method; assay type: functional; conditions: 09-23, 18 h
Pseudomonas aeruginosa [16] = experiment: Antibacterial activity against 10^4 CFU Pseudomonas aeruginosa ATCC 27853 after 18 hrs by CLSI agar dilution method; assay type: functional; conditions: ATCC 27853, 18 h
Pseudomonas aeruginosa [17] = experiment: Antibacterial activity against 10^4 CFU Pseudomonas aeruginosa 09-32 after 18 hrs by CLSI agar dilution method; assay type: functional; conditions: 09-32, 18 h
Enterococcus faecalis [18] = experiment: Ratio of levofloxacin MIC to compound MIC for Enterococcus faecalis; assay type: functional
Procedure, shortened: (§1)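 MICs were measured by agar dilution on plates carrying serial twofold dilutions from […] down to 0.03. Plates were inoculated with 10⁴ cfu and incubated at 35 °C for 18 h. MIC was taken as the lowest concentration giving no visible growth. The ratio is the reference quinolone MIC divided by the test compound MIC for the same strain.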

[19] = tested on: Staphylococcus epidermidis; experiment: Ratio of levofloxacin MIC to compound MIC for methicillin-sensitive Staphylococcus epidermidis 09-6; assay type: functional; procedure, shortened: as §1
Enterococcus faecalis [20] = experiment: Ratio of gatifloxacin MIC to compound MIC for Enterococcus faecalis; assay type: functional; procedure, shortened: as §1
Enterococcus faecalis [21] = experiment: Ratio of gemifloxacin MIC to compound MIC for Enterococcus faecalis; assay type: functional; procedure, shortened: as §1
Streptococcus pneumoniae [22] = experiment: Ratio of levofloxacin MIC to compound MIC for Streptococcus pneumoniae 08-4; assay type: functional; procedure, shortened: as §1

Row | SMILES | MIC (Enterococcus faecium [1]) [µg/mL] | MIC (Escherichia coli [2]) [µg/mL] | MIC (Enterococcus faecalis [3]) [µg/mL] | MIC (Streptococcus pneumoniae [4]) [µg/mL] | MIC (Enterococcus faecalis [5]) [µg/mL] | MIC (Escherichia coli [6]) [µg/mL] | MIC (Staphylococcus aureus [7]) [µg/mL] | MIC (Staphylococcus aureus [8]) [µg/mL] | MIC [9] [µg/mL] | MIC (Klebsiella pneumoniae [10]) [µg/mL] | CC50 at 48 h [11] [µM] | MIC (Staphylococcus aureus [12]) [µg/mL] | MIC (Enterococcus faecium [13]) [µg/mL] | MIC [14] [µg/mL] | MIC (Klebsiella pneumoniae [15]) [µg/mL] | MIC (Pseudomonas aeruginosa [16]) [µg/mL] | MIC (Pseudomonas aeruginosa [17]) [µg/mL] | also measured
1 | CO/N=C1\CN(c2c(F)cc3c(=O)c(C(=O)O)cn(CCF)c3c2F)CCC1(C)N (stereo not given) | 128 (≈ 300 µM) | 32 (≈ 75 µM) | 128 (≈ 300 µM) | 2 (≈ 4.69 µM) | 32 (≈ 75 µM) | 32 (≈ 75 µM) | 0.25 (≈ 0.586 µM) | 0.25 (≈ 0.586 µM) | 0.25 (≈ 0.586 µM) | 16 (≈ 37.5 µM) | 36.6 | 0.125 (≈ 0.293 µM) | 32 (≈ 75 µM) | 0.25 (≈ 0.586 µM) | 32 (≈ 75 µM) | 2 (≈ 4.69 µM) | 0.5 (≈ 1.17 µM) | –
2 | COc1c(N2CCNC(C)C2)c(F)cc2c(=O)c(C(=O)O)cn(C3CC3)c12 (stereo not given) [GATIFLOXACIN] | 4 (≈ 10.7 µM) | 8 (≈ 21.3 µM) | 8 (≈ 21.3 µM) | 0.25 (≈ 0.666 µM) | 4 (≈ 10.7 µM) | 4 (≈ 10.7 µM) | 0.06 (≈ 0.16 µM) | 0.25 (≈ 0.666 µM) | 0.25 (≈ 0.666 µM) | 0.25 (≈ 0.666 µM) | 396 | 0.06 (≈ 0.16 µM) | 2 (≈ 5.33 µM) | 0.25 (≈ 0.666 µM) | 2 (≈ 5.33 µM) | 1 (≈ 2.66 µM) | 16 (≈ 42.6 µM) | –
3 | CO/N=C1\CN(c2nc3c(cc2F)c(=O)c(C(=O)O)cn3C2CC2)CC1CN (stereo not given) [GEMIFLOXACIN] | 16 (≈ 41.1 µM) | 16 (≈ 41.1 µM) | 16 (≈ 41.1 µM) | 0.25 (≈ 0.642 µM) | 16 (≈ 41.1 µM) | 4 (≈ 10.3 µM) | 0.06 (≈ 0.154 µM) | 0.25 (≈ 0.642 µM) | 0.125 (≈ 0.321 µM) | 8 (≈ 20.5 µM) | 321 | 0.125 (≈ 0.321 µM) | 2 (≈ 5.14 µM) | 0.25 (≈ 0.642 µM) | 8 (≈ 20.5 µM) | 2 (≈ 5.14 µM) | 0.25 (≈ 0.642 µM) | –
4 | CCO/N=C1\CN(c2c(F)cc3c(=O)c(C(=O)O)cn(C4CC4)c3c2F)CCC1(C)N (stereo not given) | > 128 | > 128 | 4 (≈ 9.21 µM) | 4 (≈ 9.21 µM) | > 128 | 128 (≈ 295 µM) | 0.5 (≈ 1.15 µM) | 0.5 (≈ 1.15 µM) | 0.5 (≈ 1.15 µM) | 4 (≈ 9.21 µM) | 288 | 0.5 (≈ 1.15 µM) | > 128 | 0.5 (≈ 1.15 µM) | > 128 | 8 (≈ 18.4 µM) | 4 (≈ 9.21 µM) | –
5 | CO/N=C1\CN(c2nc3c(cc2F)c(=O)c(C(=O)O)cn3-c2ccc(F)cc2F)CCC1(C)N (stereo not given) | > 128 | > 128 | 64 (≈ 135 µM) | 1 (≈ 2.1 µM) | 64 (≈ 135 µM) | 16 (≈ 33.7 µM) | 0.25 (≈ 0.526 µM) | 0.25 (≈ 0.526 µM) | 0.25 (≈ 0.526 µM) | 64 (≈ 135 µM) | 93 | 0.25 (≈ 0.526 µM) | > 128 | 0.25 (≈ 0.526 µM) | 64 (≈ 135 µM) | 4 (≈ 8.41 µM) | 0.25 (≈ 0.526 µM) | –
6 | CCn1cc(C(=O)O)c(=O)c2cc(F)c(N3CCC(C)(N)/C(=N/OC)C3)c(F)c21 (stereo not given) | > 128 | > 128 | 32 (≈ 78.4 µM) | 0.25 (≈ 0.612 µM) | 64 (≈ 157 µM) | 128 (≈ 313 µM) | 0.25 (≈ 0.612 µM) | 0.25 (≈ 0.612 µM) | 0.25 (≈ 0.612 µM) | 32 (≈ 78.4 µM) | 433 | 0.5 (≈ 1.22 µM) | > 128 | 0.25 (≈ 0.612 µM) | 64 (≈ 157 µM) | 4 (≈ 9.79 µM) | 4 (≈ 9.79 µM) | –
7 | CO/N=C1\CN(c2c(F)cc3c(=O)c(C(=O)O)cn(C4CC4)c3c2OC)CCC1(C)N (stereo not given) | > 128 | > 128 | 1 (≈ 2.31 µM) | 0.5 (≈ 1.16 µM) | 1 (≈ 2.31 µM) | > 128 | 0.25 (≈ 0.578 µM) | 0.25 (≈ 0.578 µM) | 0.25 (≈ 0.578 µM) | > 128 | 729 | 0.125 (≈ 0.289 µM) | > 128 | 0.25 (≈ 0.578 µM) | > 128 | 16 (≈ 37 µM) | 8 (≈ 18.5 µM) | Ratio (Enterococcus faecalis [18]): 4; Ratio [19]: 16; Ratio (Enterococcus faecalis [20]): 4; Ratio (Enterococcus faecalis [21]): 4; Ratio (Streptococcus pneumoniae [22]): 4
8 | CO/N=C1\CN(c2c(F)cc3c(=O)c(C(=O)O)cn(C4CC4)c3c2OC(F)F)CCC1(C)N (stereo not given) | > 128 | > 128 | 8 (≈ 17.1 µM) | 0.25 (≈ 0.534 µM) | > 128 | 128 (≈ 273 µM) | 0.25 (≈ 0.534 µM) | 0.25 (≈ 0.534 µM) | 0.25 (≈ 0.534 µM) | 2 (≈ 4.27 µM) | 1070 | 0.25 (≈ 0.534 µM) | > 128 | 0.25 (≈ 0.534 µM) | > 128 | 4 (≈ 8.54 µM) | 2 (≈ 4.27 µM) | –
9 | CO/N=C1\CN(c2nc3c(cc2F)c(=O)c(C(=O)O)cn3C2CC2)CCC1(C)N (stereo not given) | 16 (≈ 39.7 µM) | 16 (≈ 39.7 µM) | 16 (≈ 39.7 µM) | 4 (≈ 9.92 µM) | 16 (≈ 39.7 µM) | 8 (≈ 19.8 µM) | 0.25 (≈ 0.62 µM) | 0.25 (≈ 0.62 µM) | 0.25 (≈ 0.62 µM) | 16 (≈ 39.7 µM) | 77.4 | 0.25 (≈ 0.62 µM) | 64 (≈ 159 µM) | 0.25 (≈ 0.62 µM) | 2 (≈ 4.96 µM) | 4 (≈ 9.92 µM) | 16 (≈ 39.7 µM) | –
10 | CCO/N=C1\CN(c2c(F)cc3c(=O)c(C(=O)O)cn4c3c2OC[C@@H]4C)CCC1(C)N (stereo not given in full) | > 128 | 64 (≈ 148 µM) | 32 (≈ 74 µM) | 2 (≈ 4.62 µM) | 64 (≈ 148 µM) | 32 (≈ 74 µM) | 0.25 (≈ 0.578 µM) | 0.25 (≈ 0.578 µM) | 0.25 (≈ 0.578 µM) | 64 (≈ 148 µM) | 1160 | 0.25 (≈ 0.578 µM) | 32 (≈ 74 µM) | 0.25 (≈ 0.578 µM) | 2 (≈ 4.62 µM) | 4 (≈ 9.25 µM) | 64 (≈ 148 µM) | –
